Data taken from ChEMBL document CHEMBL4177653, “Identification of nitroimidazole-oxime derivatives targeting the polo-box domain of polo-like kinase 1” (Bioorg Med Chem, 2017).
Values after ≈ are worked out from the molar mass of the structure shown.

Columns and labels:
MCF7 = assay: Antiproliferative activity against human MCF7 cells after 72 hrs by MTT assay; format: functional, cell-based; conditions: MCF7, 72 h
Outline: (§1)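 Cells kept in high-glucose DMEM with L-glutamine, 10% FBS, penicillin/streptomycin, at 37 °C and 5% CO2. Seeded in 96-well plates and preincubated 48 h. Compounds added at preset concentrations (6 wells each; erlotinib as positive reference) for 72 h. MTT in PBS (2.5 mg/mL) added for 4 h, formazan dissolved in DMSO, A570 read. IC50 is the concentration leaving 50% of cells surviving. Mean ± SD of three independent experiments in triplicate.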

MGC-803 [1] = assay: Antiproliferative activity against human MGC803 cells after 72 hrs by MTT assay; format: functional, cell-based; conditions: MGC-803, 72 h; outline: as §1
HepG2 = assay: Antiproliferative activity against human HepG2 cells after 72 hrs by MTT assay; format: functional, cell-based; conditions: HepG2, 72 h; outline: as §1
HeLa = assay: Antiproliferative activity against human HeLa cells after 72 hrs by MTT assay; format: functional, cell-based; outline: as §1
[2] = Cytotoxicity against human 293T cells after 72 hrs by MTT assay; format: cell-based; conditions: HEK-293T cells
MGC-803 [3] = assay: Induction of apoptosis in human MGC803 cells assessed as necrotic cells at 0.01 uM after 24 hrs by Annexin V-FITC/propidium iodide staining-based flow cytometry (reference value: 0%); format: functional
MGC-803 [4] = assay: Induction of apoptosis in human MGC803 cells assessed as viable cells at 0.01 uM after 24 hrs by Annexin V-FITC/propidium iodide staining-based flow cytometry (reference value: 99.9%); format: functional; conditions: MGC-803, 24 h, read-out: Activity
MGC-803 [5] = assay: Induction of apoptosis in human MGC803 cells assessed as necrotic cells at 0.06 uM after 24 hrs by Annexin V-FITC/propidium iodide staining-based flow cytometry (reference value: 0%); format: functional
MGC-803 [6] = assay: Induction of apoptosis in human MGC803 cells assessed as necrotic cells at 0.12 uM after 24 hrs by Annexin V-FITC/propidium iodide staining-based flow cytometry (reference value: 0%); format: functional
MGC-803 [7] = assay: Induction of apoptosis in human MGC803 cells assessed as late apoptotic cells at 0.01 uM after 24 hrs by Annexin V-FITC/propidium iodide staining-based flow cytometry (reference value: 0%); format: functional
MGC-803 [8] = assay: Induction of apoptosis in human MGC803 cells after 24 hrs by Annexin V-FITC/propidium iodide staining-based flow cytometry; format: functional, cell-based
MGC-803 [9] = assay: Induction of apoptosis in human MGC803 cells assessed as viable cells at 0.12 uM after 24 hrs by Annexin V-FITC/propidium iodide staining-based flow cytometry (reference value: 99.9%); format: functional; conditions: MGC-803, 24 h, read-out: Activity
MGC-803 [10] = assay: Induction of apoptosis in human MGC803 cells assessed as early apoptotic cells at 0.01 uM after 24 hrs by Annexin V-FITC/propidium iodide staining-based flow cytometry (reference value: 0.1%); format: functional
MGC-803 [11] = assay: Induction of apoptosis in human MGC803 cells assessed as late apoptotic cells at 0.06 uM after 24 hrs by Annexin V-FITC/propidium iodide staining-based flow cytometry (reference value: 0%); format: functional
MGC-803 [12] = assay: Induction of apoptosis in human MGC803 cells assessed as late apoptotic cells at 0.12 uM after 24 hrs by Annexin V-FITC/propidium iodide staining-based flow cytometry (reference value: 0%); format: functional
MGC-803 [13] = assay: Induction of apoptosis in human MGC803 cells assessed as viable cells at 0.06 uM after 24 hrs by Annexin V-FITC/propidium iodide staining-based flow cytometry (reference value: 99.9%); format: functional; conditions: MGC-803, 24 h, read-out: Activity
MGC-803 [14] = assay: Induction of apoptosis in human MGC803 cells assessed as early apoptotic cells at 0.06 uM after 24 hrs by Annexin V-FITC/propidium iodide staining-based flow cytometry (reference value: 0.1%); format: functional
MGC-803 [15] = assay: Induction of apoptosis in human MGC803 cells assessed as early apoptotic cells at 0.12 uM after 24 hrs by Annexin V-FITC/propidium iodide staining-based flow cytometry (reference value: 0.1%); format: functional

SMILES | IC50 (MCF7) | IC50 (MGC-803 [1]) | IC50 (HepG2) | IC50 (HeLa) | CC50 at 72 h [2] | further results
Cc1nc([N+](=O)[O-])cn1C/C(=N\O)c1ccc(Br)cc1 | > 20 µg/mL | > 20 µg/mL | 17.4 µg/mL (≈ 51.3 µM) | > 20 µg/mL | – | –
Cc1nc([N+](=O)[O-])cn1C/C(=N/OC(=O)c1cccnc1)c1ccc(Br)cc1 | 0.78 µg/mL (≈ 1.76 µM) | 0.01 µg/mL (≈ 0.0225 µM) | 0.73 µg/mL (≈ 1.64 µM) | 1.51 µg/mL (≈ 3.4 µM) | 50 µg/mL (≈ 113 µM) | –
COc1ccccc1C(=O)O/N=C(/Cn1cc([N+](=O)[O-])nc1C)c1ccc(Br)cc1 | 3.13 µg/mL (≈ 6.61 µM) | 3.53 µg/mL (≈ 7.46 µM) | > 20 µg/mL | > 20 µg/mL | 500 µg/mL (≈ 1060 µM) | –
COc1ccc(C(=O)O/N=C(/Cn2cc([N+](=O)[O-])nc2C)c2ccc(Br)cc2)cc1 | 3.15 µg/mL (≈ 6.66 µM) | 0.34 µg/mL (≈ 0.718 µM) | 1.25 µg/mL (≈ 2.64 µM) | 6.54 µg/mL (≈ 13.8 µM) | 1600 µg/mL (≈ 3380 µM) | –
Cc1nc([N+](=O)[O-])cn1C/C(=N/OC(=O)c1ccccc1[N+](=O)[O-])c1ccc(Br)cc1 | 7.13 µg/mL (≈ 14.6 µM) | 2.54 µg/mL (≈ 5.2 µM) | 6.59 µg/mL (≈ 13.5 µM) | 11.3 µg/mL (≈ 23.2 µM) | 230 µg/mL (≈ 471 µM) | –
Cc1cccc(C(=O)O/N=C(/Cn2cc([N+](=O)[O-])nc2C)c2ccc(Br)cc2)c1 | 2.82 µg/mL (≈ 6.17 µM) | 3.25 µg/mL (≈ 7.11 µM) | 10.7 µg/mL (≈ 23.3 µM) | 12.3 µg/mL (≈ 27 µM) | 1300 µg/mL (≈ 2840 µM) | –
Cc1nc([N+](=O)[O-])cn1C/C(=N/OC(=O)c1ccccc1Br)c1ccc(Br)cc1 | 3.79 µg/mL (≈ 7.26 µM) | 2.63 µg/mL (≈ 5.04 µM) | 4.38 µg/mL (≈ 8.39 µM) | > 20 µg/mL | 150 µg/mL (≈ 287 µM) | –
CC1=CC(=O)C(C(C)C)=CC1=O [THYMOQUINONE] | – | – | – | – | 140 µg/mL (≈ 853 µM) | –
Cc1nc([N+](=O)[O-])cn1C/C(=N/OC(=O)c1ccccc1)c1ccc(Br)cc1 | > 20 µg/mL | 3.66 µg/mL (≈ 8.26 µM) | 14 µg/mL (≈ 31.5 µM) | > 20 µg/mL | 32000 µg/mL (≈ 72200 µM) | –
COc1ccc(C(=O)O/N=C(/Cn2cc([N+](=O)[O-])nc2C)c2ccc(Br)cc2)cn1 | 0.89 µg/mL (≈ 1.88 µM) | 0.03 µg/mL (≈ 0.0633 µM) | 0.92 µg/mL (≈ 1.94 µM) | 2.35 µg/mL (≈ 4.95 µM) | 980 µg/mL (≈ 2070 µM) | –
Cc1nc([N+](=O)[O-])cn1C/C(=N/OC(=O)c1cccc(F)c1)c1ccc(Br)cc1 | 1.87 µg/mL (≈ 4.05 µM) | 0.21 µg/mL (≈ 0.455 µM) | 0.97 µg/mL (≈ 2.1 µM) | 4.55 µg/mL (≈ 9.86 µM) | 530 µg/mL (≈ 1150 µM) | –
Cc1nc([N+](=O)[O-])cn1C/C(=N/OC(=O)c1ccc(Cl)nc1)c1ccc(Br)cc1 | 0.79 µg/mL (≈ 1.65 µM) | 0.82 µg/mL (≈ 1.71 µM) | 0.71 µg/mL (≈ 1.48 µM) | 0.96 µg/mL (≈ 2.01 µM) | 250 µg/mL (≈ 522 µM) | –
Cc1nc([N+](=O)[O-])cn1C/C(=N/OC(=O)c1cccnc1Cl)c1ccc(Br)cc1 | 0.76 µg/mL (≈ 1.59 µM) | 0.73 µg/mL (≈ 1.52 µM) | 0.76 µg/mL (≈ 1.59 µM) | 1.28 µg/mL (≈ 2.67 µM) | 12000 µg/mL (≈ 25100 µM) | –
Cc1ccccc1C(=O)O/N=C(/Cn1cc([N+](=O)[O-])nc1C)c1ccc(Br)cc1 | 2.15 µg/mL (≈ 4.7 µM) | 0.84 µg/mL (≈ 1.84 µM) | 2.37 µg/mL (≈ 5.18 µM) | 9.76 µg/mL (≈ 21.3 µM) | 3800 µg/mL (≈ 8310 µM) | –
Cc1nc([N+](=O)[O-])cn1C/C(=N/OC(=O)c1ccc(Cl)cc1)c1ccc(Br)cc1 | 2.79 µg/mL (≈ 5.84 µM) | 0.45 µg/mL (≈ 0.942 µM) | 1.34 µg/mL (≈ 2.81 µM) | 8.79 µg/mL (≈ 18.4 µM) | 230 µg/mL (≈ 481 µM) | –
Cc1nc([N+](=O)[O-])cn1C/C(=N/OC(=O)c1ccc([N+](=O)[O-])cc1)c1ccc(Br)cc1 | 0.86 µg/mL (≈ 1.76 µM) | 0.37 µg/mL (≈ 0.758 µM) | 1.43 µg/mL (≈ 2.93 µM) | 12.4 µg/mL (≈ 25.4 µM) | 160 µg/mL (≈ 328 µM) | –
O=c1[nH]cc(F)c(=O)[nH]1 [FLUOROURACIL] | 2.19 µg/mL (≈ 16.8 µM) | 1.8 µg/mL (≈ 13.8 µM) | 2.24 µg/mL (≈ 17.2 µM) | 3.82 µg/mL (≈ 29.4 µM) | – | –
Cc1ccc(C(=O)O/N=C(/Cn2cc([N+](=O)[O-])nc2C)c2ccc(Br)cc2)cc1 | 1.54 µg/mL (≈ 3.37 µM) | 0.81 µg/mL (≈ 1.77 µM) | 0.96 µg/mL (≈ 2.1 µM) | 0.96 µg/mL (≈ 2.1 µM) | 270 µg/mL (≈ 590 µM) | –
Cc1ccc(C(=O)O/N=C(/Cn2cc([N+](=O)[O-])nc2C)c2ccc(Br)cc2)cn1 | 0.72 µg/mL (≈ 1.57 µM) | 0.005 µg/mL (≈ 0.0109 µM) | 0.75 µg/mL (≈ 1.64 µM) | 0.86 µg/mL (≈ 1.88 µM) | 8300 µg/mL (≈ 18100 µM) | Activity (MGC-803 [3]): 1.2%; viability at 0.01 µM (MGC-803 [4]): 61%; Activity (MGC-803 [5]): 0.2%; Activity (MGC-803 [6]): 0.1%; Activity (MGC-803 [7]): 28.1%; Activity (MGC-803 [8]): Dose-dependent effect; viability at 0.12 µM (MGC-803 [9]): 18.4%; Activity (MGC-803 [10]): 9.7%; Activity (MGC-803 [11]): 43.2%; Activity (MGC-803 [12]): 64.6%; viability at 0.06 µM (MGC-803 [13]): 41.2%; Activity (MGC-803 [14]): 15.4%; Activity (MGC-803 [15]): 16.9%
Cc1nc([N+](=O)[O-])cn1C/C(=N/OC(=O)c1ccccc1Cl)c1ccc(Br)cc1 | 1.27 µg/mL (≈ 2.66 µM) | 0.16 µg/mL (≈ 0.335 µM) | 1.33 µg/mL (≈ 2.78 µM) | 8.53 µg/mL (≈ 17.9 µM) | 530 µg/mL (≈ 1110 µM) | –
Cc1nc([N+](=O)[O-])cn1C/C(=N/OC(=O)c1cccc(Br)c1)c1ccc(Br)cc1 | 1.37 µg/mL (≈ 2.62 µM) | 0.04 µg/mL (≈ 0.0766 µM) | 0.86 µg/mL (≈ 1.65 µM) | 2.57 µg/mL (≈ 4.92 µM) | 180 µg/mL (≈ 345 µM) | –
Cc1nc([N+](=O)[O-])cn1C/C(=N/OC(=O)c1ccc(Br)cc1)c1ccc(Br)cc1 | 2.56 µg/mL (≈ 4.9 µM) | 1.48 µg/mL (≈ 2.83 µM) | 2.56 µg/mL (≈ 4.9 µM) | 5.67 µg/mL (≈ 10.9 µM) | 330 µg/mL (≈ 632 µM) | –
Cc1nc([N+](=O)[O-])cn1C/C(=N/OC(=O)c1ccc(F)cc1)c1ccc(Br)cc1 | 2.12 µg/mL (≈ 4.6 µM) | 1.24 µg/mL (≈ 2.69 µM) | 1.22 µg/mL (≈ 2.65 µM) | 7.24 µg/mL (≈ 15.7 µM) | 23000 µg/mL (≈ 49900 µM) | –
Cc1nc([N+](=O)[O-])cn1C/C(=N/OC(=O)c1cccc(Cl)c1)c1ccc(Br)cc1 | 0.84 µg/mL (≈ 1.76 µM) | 0.18 µg/mL (≈ 0.377 µM) | 1.15 µg/mL (≈ 2.41 µM) | 4.09 µg/mL (≈ 8.56 µM) | 700 µg/mL (≈ 1470 µM) | –
Cc1nc([N+](=O)[O-])cn1C/C(=N/OC(=O)c1ccncc1)c1ccc(Br)cc1 | 0.87 µg/mL (≈ 1.96 µM) | 0.02 µg/mL (≈ 0.045 µM) | 0.81 µg/mL (≈ 1.82 µM) | 1.63 µg/mL (≈ 3.67 µM) | 80 µg/mL (≈ 180 µM) | –
